Screening data as filed in PubChem BioAssay.
OXTR potentiate = potentiators of human oxytocin receptor; P30559; CHO-OTR cells, Fluo-8 calcium fluorescence, potentiator mode; 0% = oxytocin EC15, 100% = EC100; activation, % at 3 µM; actives 0.061% (n = 320,000); AID 2445;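 active = activation above that plate's cutoff, the mean activation of tested compounds plus 3 SD, cut at about 6.6% in these data, passing the limit was not always enough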
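Dosing: Single dose, 3.0 µM nominal final compound concentration | Material: Human OTR in CHO cells | Technique: Kinetic Fluo-8 calcium fluorescence | Benchmarks: EC15 oxytocin alone as 0%, 75 nM oxytocin as 100% | Probe or stimulus: Oxytocin at about EC15, sub-maximal agonist stimulus | Incubation: Compound 6 min at room temperature before oxytocin, 100 s read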
TAAR1 ag = human TAAR1 agonism; actives 0.99% (n = 360,000); CHO RD-HGA16 TAAR1, Fluo-8 calcium fluorescence; vehicle wells 0%, saturating PEA agonist 100%; AID 624467; Q96RJ0; activation, % at 3 µM;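 active = activation above the mean activation of all test compounds in the run plus 3 SD, cut at about 38% in these data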
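Repeats: no replicates (n 1) | Material: CHO-derived RD-HGA16 cells with stable Gα16 and human TAAR1 | Technique: Kinetic Fluo-8 calcium fluorescence | Schedule: 17-24 h seeding, 75 min 37 °C dye, 30 min RT | Evaluation: % activation from peak over basal fluorescence ratio, DMSO-to-PEA scaled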
TAAR1 antag = human TAAR1 antagonism | Q96RJ0 | CHO RD-HGA16 TAAR1, Fluo-8 calcium fluorescence, antagonist | inhibition, % at 3 µM | actives 1.5% (n = 360,000);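 active = inhibition above a per-plate cutoff, the mean inhibition of test compounds on that plate plus 3 SD, cut at about 49% in these data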
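Assay system: RD-HGA16 CHO cells with stable hTAAR1 and Gα16 / Reagent: EC80 β-phenethylamine stimulus / Doses: 3 µM, single point / Timing: dye loading 75 min at 37 °C, then 30 min room temperature / Measured by: Fluo-8 intracellular calcium dye fluorescence, real-time kinetic reads / Controls: vehicle wells and EC80 agonist wells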
V1R ag counter = V1a receptor agonism, counter-screen for OXTR agonists | P37288 | CHO-V1R cells, Fluo-8 calcium fluorescence, agonist mode; 0% DMSO, 100% 3 nM vasopressin | activation, % at 3 µM | actives 0.25% (n = 320,000);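 active = activation above the mean activation of all tested compounds plus 3 SD, per screening run, cut at about 20% in these data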;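 note: signal is peak over basal fluorescence ratio across a 100 second FLIPR read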
Target sequence (P37288 whole entry, looked up): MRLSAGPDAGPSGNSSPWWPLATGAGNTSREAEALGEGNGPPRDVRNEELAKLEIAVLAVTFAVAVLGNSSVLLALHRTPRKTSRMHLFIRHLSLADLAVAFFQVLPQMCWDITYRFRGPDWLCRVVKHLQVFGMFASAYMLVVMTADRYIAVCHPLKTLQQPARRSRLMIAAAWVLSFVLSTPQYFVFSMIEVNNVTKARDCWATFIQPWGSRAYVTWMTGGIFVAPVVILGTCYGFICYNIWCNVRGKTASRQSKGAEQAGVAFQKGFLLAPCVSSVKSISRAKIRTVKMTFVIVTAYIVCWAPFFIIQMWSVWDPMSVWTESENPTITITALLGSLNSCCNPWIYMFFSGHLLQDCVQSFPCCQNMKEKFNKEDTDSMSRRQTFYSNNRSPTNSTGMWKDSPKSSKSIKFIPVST
OXTR ag = human OXTR agonism. P30559. CHO-OTR cells, Fluo-8 calcium fluorescence; normalized: DMSO 0%, oxytocin 100%. activation, % at 3 µM. actives 0.32% (n = 320,000). AID 2435;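 active = activation above the mean of all tested compounds plus 3 SD, cutoff set per screening run, cut at about 20% in these data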;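 note: peak over basal fluorescence ratio from a 100 s FLIPR kinetic read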
Numbers stand for hits; – = inactive; · = not tested or not shown. Rows were chosen to be rich in hits. Some 2.3% of all compounds tested hit in one or more screens of this group.

SMILES	OXTR potentiate	TAAR1 ag	TAAR1 antag	V1R ag counter	OXTR ag
NS(=O)(=O)c1ccc(NC(=O)CN2C(=O)C3C4C=CC(C4)C3C2=O)cc1 (stereo not drawn)	–	–	–	–	–
Cc1nonc1C1CCCN1C(=O)c1cc(COc2ccc(F)cc2F)on1 (stereo not drawn)	–	–	–	–	–
O=C(NC1CCCCC1)C(C1CC1)n1c(=O)c(-c2ccccc2)nc2ccccc21 (stereo not drawn)	·	–	–	·	·
CCOc1ccc(/C=N/OCC(=O)NC(c2ccccc2)c2ccccc2)cc1	–	–	53	–	–
CCN(Cc1ccccc1)S(=O)(=O)c1ccc(C(=O)N(CCCN(C)C)c2nc3c(F)cccc3s2)cc1	–	–	–	–	–
COC(=O)[C@]12CCCCC=C1N(CCc1ccc(OC)c(OC)c1)C(=O)[C@H](CC(=O)N1CCSCC1)C2	·	–	61	·	·
O=C1[C@H](Cc2ccccc2)NCCCC[C@@H](c2ccc(Cl)cc2)N1Cc1ccccc1	·	39	–	·	·
C=CC[C@H](CC(=O)NCCO)C(=O)N[C@H](COC(=O)[C@@H](CC=C)CC(=O)OC(C)(C)C)Cc1c[nH]c2ccccc12	–	–	–	–	–
CCCSc1nc(O)c(C(c2ccc(OC)c(O)c2)c2c(O)nc(SCCC)n(C)c2=O)c(=O)n1C	–	–	–	–	–
O=C(Nn1c(O)c(C=C2N=c3ccccc3=N2)sc1=S)c1ccccc1	–	37.9	–	–	–
N#CC(C#N)=C1C=CC=CN1/C(=C\c1ccccc1)C(=O)c1cccs1	–	–	–	–	–
COc1ccc(-c2csc(NC(=O)CCS(=O)(=O)c3ccccc3)n2)c(OC)c1	–	–	55	–	–
O=C(c1cc2sccc2n1Cc1ccc(F)cc1)N1CCN(c2nc3ccccc3s2)CC1	–	–	–	–	–
CC(=O)Nc1cccc(NC(=O)CSc2nc(=O)n(CCCN3CCOCC3)c3c2CCC3)c1	–	–	–	–	–
N#Cc1ccccc1S(=O)(=O)N1CCN(c2nc(-c3cccnc3)nc3ccccc23)CC1	·	–	51	·	·
COc1ccc(-c2cn3cc(C(F)(F)F)cc(Cl)c3n2)cc1	11	–	–	–	–
Cn1nc(CC(=O)Nc2ncc(Br)s2)c2ccccc2c1=O	–	44	–	–	–
N#Cc1nc(-c2cccs2)oc1NCc1ccc(Cl)cc1	–	–	50	–	–
O=C(/C=C/c1ccccc1)CC(=O)c1ccccc1	·	–	–	·	·
Cc1cc(NCCc2ccccc2F)n2ncnc2n1	–	38	–	–	–
CC(=O)C1=C(C)NC(=S)NC1c1ccc(F)cc1 (stereo not drawn)	·	–	–	·	·
Cc1ccc(S(=O)(=O)N2[C@@H](c3ccc(Cl)cc3)C(C(=O)O)=CC[C@H]2c2ccc(Cl)cc2)cc1	–	–	55	–	–
COc1ccc(-c2ccc3c(c2)S(=O)(=O)c2cccc(C(=O)N4CCN(C5CCCCC5)CC4)c2C3=O)cc1OC	–	–	51.6	–	–
Cc1ccc(NC(=O)COc2ccccc2C#N)cc1S(=O)(=O)N1CCCCCC1	–	–	52	–	–
COc1ccc(-c2csc(NCCc3nc4cc(Cl)c(Cl)cc4n3CCCO)n2)cc1	–	–	55.5	–	–
SMILES	OXTR potentiate	TAAR1 ag	TAAR1 antag	V1R ag counter	OXTR ag
CCOc1ccccc1Nc1nnc(SCc2nnc(-c3cc(OC)c(OC)c(OC)c3)o2)s1	–	–	–	–	–
CC(=O)N1CCN(S(=O)(=O)c2cccc(C(=O)OCc3ccc(F)cc3)c2)CC1	·	–	–	·	·
Nc1ccc2c(Cl)cc(Cl)cc2c1	·	–	–	·	·
Cc1ccc(-c2cc(C(=O)NCCc3ccc(S(N)(=O)=O)cc3)c3ccccc3n2)cc1	–	–	51.3	–	–
CCC(C)(C)NC(=O)C(c1ccc(F)cc1)N(Cc1ccco1)C(=O)c1snc(C(N)=O)c1N (stereo not drawn)	–	–	–	–	–
CN(C)c1ccc2nc3c(=O)[nH]c(=O)nc-3n(CC(O)C(O)C(O)CO)c2c1 (stereo not drawn)	–	–	–	35	23
CN(C)Cc1c(C(C)(C)O)[nH]c2cc(C(F)(F)F)ccc12	·	–	–	·	·
COc1ccc(-c2csc(NC(=O)c3cccc(N4C(=O)CCC4=O)c3)n2)cc1C	–	–	48.9	–	–
CCOC(=O)C1=C(C)Nc2ccccc2N=C1NC(=O)C1CCN(C(=O)c2ccccc2C)CC1	–	–	49	–	–
COc1ccc(-c2nn(-c3ccccc3)cc2C2CC(c3cccs3)=NN2C(=O)CCCC(=O)O)cc1 (stereo not drawn)	–	–	–	–	–
CCCCC(=O)Nc1ncc(S(=O)(=O)c2ccc([N+](=O)[O-])cc2)s1	–	54.8	–	–	–
CN(C(=O)c1cccc(NC(=O)c2ccccc2)c1)C1CCCCC1	–	–	–	–	–
CN1CCN(C(=O)Nc2cccc3ccccc23)CC1	–	–	–	–	–
Cc1[nH]nc(SCC(=O)NCc2ccccc2)c1[N+](=O)[O-]	–	–	–	–	–
NNC(=O)c1nnsc1-c1csnn1	·	–	–	·	·
O=C(Nc1cccc(S(=O)(=O)N2CCOCC2)c1)c1cc(S(=O)(=O)N2CCOCC2)c(Cl)cc1Cl	·	–	76.2	·	·
COc1ccccc1N(CC(=O)NCCSCc1cccc(C)c1)S(=O)(=O)c1ccccc1	–	–	80	–	–
CN(CC(=O)Nc1cccc(F)c1)C(=O)c1ccc2c(c1)CC(c1ccccc1)OC2=O (stereo not drawn)	·	–	58.4	·	·
COc1ccc(C(=O)c2[nH]c(N)c(C(=O)NCCc3c[nH]c4ccccc34)c2-c2ccccc2C(F)(F)F)cc1	·	–	–	·	·
C=CCC[C@@H](Cc1ccc(F)cc1)C(=O)OC[C@@H](Cc1c[nH]c2ccccc12)NC(=O)[C@H](CC=C)CC(=O)N(CCO)Cc1ccccc1	–	–	60	–	–
O=C(NS(=O)(=O)c1ccccc1[N+](=O)[O-])[C@H]1O[C@@H](n2ccc(=O)[nH]c2=O)[C@H](O)[C@@H]1O	·	–	–	·	·
COC(=O)c1cc(NC(=O)Nc2ccccc2)ccc1Cl	–	–	54	–	–
COc1cc(/C=C/C(=O)c2ccc3c(c2)OCO3)cc(Cl)c1O	–	56	–	98	70
CC(=O)Nc1ccc(NC(=O)Nc2cccc(Cl)c2)cc1	–	40	–	–	–
O=C(NCc1ccccc1Br)c1cccc2c1C(=O)c1ccc(N3CCC(Cc4ccccc4)CC3)cc1S2(=O)=O	–	·	·	–	–
C=CC[C@@H](CC(=O)N(CCO)Cc1ccccc1)C(=O)N[C@@H](COC(=O)[C@@H](CC=C)Cc1ccc(F)cc1)Cc1c[nH]c2ccccc12	–	–	–	–	–
